≈ marks a conversion by molar mass, not a printed value.

The source of these data is ChEMBL document CHEMBL3808328, “Caged xanthones: Potent inhibitors of global predominant MRSA USA300” (Bioorg Med Chem Lett, 2016).

Assay [1] has as its system Staphylococcus aureus. Put plainly: Antibacterial activity against methicillin-susceptible Staphylococcus aureus ATCC 25923 assessed as zone of inhibition at 30 ug after 18 hrs by disk diffusion method. The class given is functional. The conditions noted are these: ATCC 25923, 18 h, read-out: DIZ. In a few lines: (§1)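 Disks 6 mm in diameter; a 6 mm zone means no growth inhibition. The diameters of complete-inhibition zones are averaged over at least three independent experiments and reported with standard errors.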

The subject of assay [2] is Staphylococcus aureus. Kind of assay: Bactericidal activity against methicillin-resistant Staphylococcus aureus USA300 SF8300 after 18 to 20 hrs. The class given is functional. In outline:
(§2)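 Broth microdilution to find MIC and MBC against MRSA USA300 SF8300. Each compound was serially 2-fold diluted starting from its stock concentration.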

Assay [3] concerns Staphylococcus aureus. Kind of assay: Antibacterial activity against methicillin-resistant Staphylococcus aureus USA300 SF8300 assessed as growth inhibition after 18 to 20 hrs by microdilution assay. The class given is functional. In a few lines:
as §2

Assay [4] has as its system A549. Kind of assay: Cytotoxicity against human A549 cells assessed as reduction in cell viability after 24 to 48 hrs by Presto Blue assay. The class given is cell-based.
For assay [5], the system named is Staphylococcus aureus. Kind of assay: Antibacterial activity against methicillin-resistant Staphylococcus aureus USA300 SF8300 assessed as zone of inhibition at 30 ug after 18 hrs by disk diffusion method. The assay is classed as functional. To be noted: USA300 SF8300, 18 h, read-out: DIZ. In outline: (§3)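 Disk diffusion on 6 mm paper disks, with methicillin-susceptible S. aureus ATCC 25923 as the control strain alongside MRSA USA300 SF8300. The read-out is the diameter of the complete inhibition zone, averaged over at least three independent experiments and reported with standard errors. A 6 mm zone means no growth inhibition.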

Assay [6] has as its system Staphylococcus aureus. Kind of assay: Bactericidal activity against methicillin-susceptible Staphylococcus aureus ATCC 29213 after 18 to 20 hrs. The class given is functional. In outline:
(§4)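 Broth microdilution gives both MIC and MBC. Each compound is serially 2-fold diluted starting from its stock concentration.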

Assay [7] relates to Staphylococcus aureus. Kind of assay: Antibacterial activity against methicillin-susceptible Staphylococcus aureus ATCC 29213 assessed as growth inhibition after 18 to 20 hrs by microdilution assay. The class given is functional. In a few lines: as §4
For assay [8], the system named is HEK293. Put plainly: Cytotoxicity against human HEK293 cells assessed as reduction in cell viability after 24 to 48 hrs by […] assay.
Assay [9] has as its system Staphylococcus aureus. Put plainly: Antibacterial activity against methicillin-resistant Staphylococcus aureus USA300 SF8300 assessed as zone of inhibition at 10 ug after 18 hrs by disk diffusion method. The class given is functional. The conditions noted are these: USA300 SF8300, 18 h, read-out: DIZ. In a few lines: as §3
The subject of assay [10] is Staphylococcus aureus. Kind of assay: Antibacterial activity against methicillin-susceptible Staphylococcus aureus ATCC 25923 assessed as zone of inhibition at 10 ug after 18 hrs by disk diffusion method. To be noted: ATCC 25923, 18 h, read-out: DIZ. The class given is functional. In outline: as §1
Assay [11] deals with Staphylococcus aureus. Kind of assay: Antibacterial activity against methicillin-resistant Staphylococcus aureus USA300 SF8300 assessed as zone of inhibition at 1 ug after 18 hrs by disk diffusion method. The assay is classed as functional. To be noted: USA300 SF8300, 18 h, read-out: DIZ. In a few lines:
as §3

Assay [12] has as its system Staphylococcus aureus. Put plainly: Antibacterial activity against methicillin-susceptible Staphylococcus aureus ATCC 25923 assessed as zone of inhibition at 1 ug after 18 hrs by disk diffusion method. To be noted: ATCC 25923, 18 h, read-out: DIZ. The assay is classed as functional. In a few lines: as §3

For `CC(C)=CCc1c2c(c(O)c3c1O[C@@]14C(=C[C@H]5CC1C(C)(C)O[C@]4(C/C=C(/C)C(=O)N[C@@H](CC(C)C)C(=O)O)C5=O)C3=O)C=CC(C)(C)O2`, the zone of inhibition at 30 µg/disc was determined as 16.5 mm in assay [1] and 18.3 mm in [5]. Further, the results for the MBC in assay [2] and in [6] were 50 µM (≈ 33.7 µg/mL) and 25 µM (≈ 16.8 µg/mL), respectively. The MIC in assay [3] and in assay [7] was 25 µM (≈ 16.8 µg/mL) throughout. In addition, the IC50 in assay [4] was found to be 15500 nM.

On to `CC(C)=CCc1c2c(c(O)c3c1O[C@@]14C(=C[C@H]5CC1C(C)(C)O[C@]4(C/C=C(\C)CO)C5=O)C3=O)C=CC(C)(C)O2`, for which the zone of inhibition at 30 µg/disc in assay [1] is 7.75 mm; in [5], 8.57 mm. In addition, the values for the half-inhibitory concentration (IC50) in assay [4] and in assay [8] were 2690 nM and 980 nM, respectively.

For `CC(C)=CCc1c(O)cc(O)c2c1OC13C(=CC4CC1C(C)(C)O[C@]3(CC=C(C)C)C4=O)C2=O`, the zone of inhibition at 30 µg/disc amounted to 7.86 mm in assay [1] and 7.97 mm in assay [5]. Further, the MBC in [2] was over 400 µM; in [6], 200 µM (≈ 92.9 µg/mL). Further, the minimal inhibitory concentration (MIC) in [3] was over 400 µM; in assay [7], 200 µM (≈ 92.9 µg/mL).

Consider `CC(C)=CCC/C(C)=C/Cc1c(O)c(CC=C(C)C)c2c(c1O)C(=O)C1=C[C@H]3CC4C(C)(C)O[C@](CC=C(C)C)(C3=O)[C@]14O2`, for which the zone of inhibition at 30 µg/disc in assay [1] and in assay [5] was 6 mm throughout.

As for `CC(C)=CCc1c(O)cc(O)c2c1OC13C(=CC4(C/C=C/C(C)C)CC1C(C)(C)O[C@]3(CC=C(C)C)C4=O)C2=O`, the zone of inhibition at 30 µg/disc in assay [1] and in assay [5] was 6 mm throughout.

Take `CC(C)=CCc1c2c(c(O)c3c1O[C@@]14C(=C[C@H]5CC1C(C)(C)O[C@]4(CC=C(C)C)C5=O)C3=O)C=CC(C)(C)O2`: the zone of inhibition at 30 µg/disc in assay [1] and in assay [5] was 6 mm throughout. Also, the figures for the 50% inhibitory concentration (IC50) in assay [4] and in [8] were 1420 nM and 810 nM, respectively.

On to `CC1(C)S[C@@H]2[C@H](NC(=O)[C@H](N)c3ccccc3)C(=O)N2[C@H]1C(=O)O` [AMPICILLIN], for which the MBC in assay [2] is over 100 µM; in [6] it was 1.56 µM (≈ 0.545 µg/mL). Also, the minimum inhibitory concentration (MIC) is over 100 µM in [3] and 1.56 µM (≈ 0.545 µg/mL) in [7]. Further, the zone of inhibition at 10 µg/disc was 6 mm in assay [9] and 17 mm in assay [10].

In the case of `CC(C)=CCc1c2c(c(O)c3c1O[C@@]14C(=C[C@H]5CC1C(C)(C)O[C@]4(C/C=C(/C)C(=O)N[C@@H](CCC(N)=O)C(=O)O)C5=O)C3=O)C=CC(C)(C)O2`, the zone of inhibition at 30 µg/disc in assay [1] is 7.5 mm; in assay [5], 9.09 mm.

In the case of `Cc1onc(-c2ccccc2)c1C(=O)N[C@@H]1C(=O)N2[C@@H]1SC(C)(C)[C@@H]2C(=O)O` [OXACILLIN], the zone of inhibition at 1 µg/disc came to 6 mm in assay [11] and 28.9 mm in assay [12]. The MBC was over 19.9 µM in assay [2] and 1.25 µM (≈ 0.502 µg/mL) in assay [6]. For the same molecule, the results for the MIC in [3] and in assay [7] were over 19.9 µM and 0.62 µM (≈ 0.249 µg/mL), respectively.

In the case of `COC(=O)/C(C)=C\C[C@]12OC(C)(C)C3C[C@H](C=C4C(=O)c5c(O)c6c(c(CC=C(C)C)c5O[C@@]431)OC(C)(C)C=C6)C2=O`, the zone of inhibition at 30 µg/disc in [1] and in [5] was 6 mm in each case.

Take `CSCC[C@H](NC(=O)/C(C)=C\C[C@]12OC(C)(C)C3C[C@H](C=C4C(=O)c5c(O)c6c(c(CC=C(C)C)c5O[C@@]431)OC(C)(C)C=C6)C2=O)C(=O)O`: the zone of inhibition at 30 µg/disc in assay [1] is 7.09 mm; in assay [5], 9.53 mm.
